Assay results published in publication PMC8458252 (Circulation. Heart failure, 2021).

Key:
[1] = Plasma pharmacokinetics after single oral dose in HFrEF patients; assay type: in vivo, human
How it was run: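 After a single oral liquid dose (10, 30 or 90 mg) in fasted HFrEF patients, plasma was drawn pre-dose and at 5, 15, 30, 45, 90 and 120 min on Day 1, and again on Day 5. Parameters: AUC 0–2 h, Cmax, Tmax, lag time. Half-life was estimated from Day 5 levels relative to peak. Data analysed by two-way repeated-measures ANOVA.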

HFrEF patients [2] = test: Echo-Doppler hemodynamics, baseline versus 2 hours post-dose, in HFrEF patients; assay type: in vivo, human
How it was run: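 Single oral dose (10, 30 or 90 mg, or placebo; randomised 3:1; n=9/dose) in fasted HFrEF patients. Transthoracic 2D Doppler echo at baseline and 120 ± 15 min, read blinded in a core lab. Cuff BP/HR taken at imaging. Outputs: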

[3] = tested on: plasma cGMP and cAMP levels; test: Plasma cAMP and cGMP by LC/MS/MS in HFrEF patients; assay type: in vivo, human; details: baseline versus 2 hours after dosing
How it was run: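 HFrEF patients received one oral dose of test compound (10, 30 or 90 mg) or placebo. Plasma was sampled at baseline and 2 h post-dose and stored frozen. cAMP and cGMP were measured by a validated LC/MS/MS method with quantitation limits of 20 to 5000 […].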

PDE1C = details: read-out: IC50 for PDE1C; cited from earlier work
HFrEF patients [4] = test: 12-lead ECG QTc and Holter arrhythmia monitoring in HFrEF patients; assay type: in vivo, human
How it was run: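 HFrEF patients fasted ≥8 h took one oral liquid dose of test compound (10, 30 or 90 mg) or placebo, randomised 3:1. 12-lead ECG at baseline, 120 ± 15 min post-dose and Day 5 ± 1. Continuous bedside telemetry plus Holter recording. Holter gave hourly supraventricular and ventricular runs and ectopic-beat burden versus pre-dose.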

HFrEF patients [5] = test: Tolerability / adverse events in HFrEF patients; assay type: in vivo, human
How it was run: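 In a blinded, placebo-controlled study, stable HFrEF patients on guideline therapy were randomised 3:1 in sequential cohorts. Each received one oral liquid dose (10, 30 or 90 mg) or placebo after an ≥8 h fast. Monitoring ran 5 h post-dose, with a follow-up visit on Day 5 ± 1 (exam, ECG, blood and urine labs). Adverse events were recorded at each visit per protocol.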

HFrEF patients [6] = test: Supine and orthostatic blood pressure and heart rate in HFrEF patients; assay type: in vivo, human
How it was run: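 Fasted HFrEF patients were randomised 3:1 to one oral liquid dose (10, 30 or 90 mg) or placebo. Supine BP and HR were taken by automated cuff every 10 min from 30 min pre-dose to 120 min post-dose, then every 30 min to 5 h. Orthostatic readings were taken at 60 ± 5 and 240 ± 15 min and on Day 5, after 1, 3 and 5 min standing. Time course versus placebo by ANCOVA; orthostatic change by ANOVA.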

PDE1 = details: cited from earlier work
PDE5 = details: cited from earlier work
PDE1A = details: read-out: IC50 for PDE1A; cited from earlier work
PDE3 = details: cited from earlier work
rats = details: cited from earlier work

## CN1C(=O)c2c(nn(Cc3ccc(-c4cccc(F)n4)cc3)c2Nc2ccccc2)N2C1=N[C@@H]1CCC[C@@H]12 [ITI-214]
[1]; after five days, at each dose
  drug level as % of peak concentration: 2-3%
[1]; after oral dosing
  time at which peak concentration was achieved: ≤ 45 min
[1]; human, plasma, oral
  half-life: ~22 h
[1]; human, plasma, po, 90 mg
  Tmax: 0.75 to 1.1 h
HFrEF patients [2]; 10 mg, baseline to 120 minutes
  median change in PWRi (mean LV power index): 0.018 (IQR 0.122) Watts/mL^2·10^4
  median rise in cardiac output: 0.717 L/min
HFrEF patients [2]; 30 mg
  E/E’: small rise
HFrEF patients [2]; 30 mg, baseline to 120 minutes
  change in systemic vascular resistance: −564 dynes·s/cm^−5
  median change in PWRi (mean LV power index): 0.143 (IQR 0.154) Watts/mL^2·10^4
  median rise in cardiac output: 0.830 L/min
HFrEF patients [2]; 90 mg, baseline to 120 minutes
  change in systemic vascular resistance: −370 dynes·s/cm^−5
  median change in PWRi (mean LV power index): 0.083 (IQR 0.126) Watts/mL^2·10^4
  median rise in cardiac output: 0.666 L/min
HFrEF patients [2]; 90 mg, pre versus post dose
  percent increase in cardiac output: 18%
  percent increase in mPWRi: 33%
HFrEF patients [2]; all doses
  total LV afterload (Ea): significantly reduced
HFrEF patients [2]; baseline to 120 minutes
  end-diastolic volume: little effect
  isovolumic relaxation time: little effect
[3]
  plasma cAMP level: did not significantly change
  plasma cGMP level: did not significantly change
PDE1C
  IC50: 0.035 nM
HFrEF patients [4]; 10 mg, 120 minutes post-dose versus baseline
  change in QTc: 1 ± 9 ms
HFrEF patients [4]; 10 mg, Day 5 versus baseline
  change in QTc: -13 ± 17 ms
HFrEF patients [4]; 30 mg, 120 minutes post-dose versus baseline
  change in QTc: -4 ± 18 ms
HFrEF patients [4]; 30 mg, Day 5 versus baseline
  change in QTc: -19 ± 22 ms
HFrEF patients [4]; 90 mg, 120 minutes post-dose versus baseline
  change in QTc: -4 ± 24 ms
HFrEF patients [4]; 90 mg, Day 5 versus baseline
  change in QTc: -16 ± 19 ms
HFrEF patients [4]; compared to pre-dosing
  arrhythmia outcomes (Holter): no clinical change
HFrEF patients [5]; 27 subjects treated
  feeling hot, share of subjects: 7%
  headache, share of subjects: 7%
  hypotension, share of subjects: 11%
  orthostatic hypotension, share of subjects: 11%
  parosmia, share of subjects: 15%
  taste disorder, share of subjects: 7%
HFrEF patients [5]; all ITI-214 doses
  subjects with mild adverse events: 11 of the 27 subjects
HFrEF patients [5]; any time in the study
  serious adverse events: no serious adverse events
HFrEF patients [5]; single dose
  tolerability: well-tolerated
HFrEF patients [6]; over 2 hours post-dose, each dose
  diastolic BP change: declined
HFrEF patients [6]; single oral dose 10-90 mg
  increase in heart rate: 5-9 bpm
HFrEF patients [6]; upon standing
  orthostatic SBP changes versus placebo: No SBP changes were significantly different
PDE1; versus LuAF41228 and LuAF58027
  potency relative to either Lu-compound (more potent): > 1000 x
PDE5
  selectivity for PDE1 over PDE5: 19,000 fold
PDE1A
  IC50: 0.035 nM
PDE3
  selectivity for PDE1 over PDE3: 94,000 fold

## CCC(CC)Nc1ncnc2c(OC)c(OC)ccc12 [LuAF41228]
rats
  lowering of blood pressure: ≥ 15 mmHg

## CCOC(=O)C1=C[C@]2(CC)CCCN3CCc4c(n1c1ccccc41)[C@@H]32 [vinpocetine, reference compound]
PDE1
  PDE1 inhibitor potency relative to ITI-214 (less potent): < 10^6
